Consider 10 compounds from ChEMBL document CHEMBL3352068 (Bioorg Med Chem, 2014).

Each structure is given as a SMILES string.

Assay [1] addresses Carbonic anhydrase 9 (Homo sapiens, UniProt Q16790). Put plainly: Inhibition of human recombinant carbonic anhydrase 9 pre-incubated for 15 mins by stopped-flow CO2 hydration assay. In outline:
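Recombinant human enzyme, produced in-house. CO2 1.7–17 mM. Initial rates taken over 10-100 s from at least six traces, with the uncatalysed rate subtracted. Inhibitor diluted in water from 0.1 mM stock down to 0.01 nM, preincubated with enzyme at room temperature. Three determinations.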

Assay [2] deals with Carbonic anhydrase 2 (Homo sapiens, UniProt P00918). Put plainly: Inhibition of human recombinant carbonic anhydrase 2 pre-incubated for 15 mins by stopped-flow CO2 hydration assay.

On to `COc1cccc(/C=C/C(=O)C[C@@H]2O[C@H](COC(C)=O)[C@@H](OC(C)=O)[C@H](OC(C)=O)[C@H]2OC(C)=O)c1`, for which, in assay [1], the Ki is 779 nM.
The same measure, in the same setting: in the case of `COc1ccc(/C=C/C(=O)C[C@@H]2O[C@H](COC(C)=O)[C@@H](OC(C)=O)[C@H](OC(C)=O)[C@H]2OC(C)=O)cc1OC` it was 753 nM.
As to `COc1cccc(/C=C/C(=O)C[C@@H]2O[C@H](COC(C)=O)[C@H](OC(C)=O)[C@H](OC(C)=O)[C@H]2OC(C)=O)c1`, in assay [1], the Ki was 93 nM.
Turning to `COc1ccc(/C=C/C(=O)C[C@@H]2O[C@H](COC(C)=O)[C@H](OC(C)=O)[C@H](OC(C)=O)[C@H]2OC(C)=O)cc1OC`, the Ki in assay [1] worked out at 773 nM.
As to `COc1cccc(/C=C/C(=O)C[C@@H]2O[C@H](CO)[C@@H](O)[C@H](O)[C@H]2O)c1`, the Ki in assay [2] is greater than 50000 nM; in assay [1] it was 615 nM.
Regarding `COc1ccc2cc(/C=C/C(=O)C[C@@H]3O[C@H](CO)[C@@H](O)[C@H](O)[C@H]3O)ccc2c1`, the results for the Ki in assay [2] and in assay [1] were greater than 50000 nM and 462 nM, respectively.
On the same counts, the results for `COc1cccc(/C=C/C(=O)C[C@@H]2O[C@H](CO)[C@H](O)[C@H](O)[C@H]2O)c1` are greater than 50000 nM and 3860 nM.
On to `COc1ccc(/C=C/C(=O)C[C@@H]2O[C@H](CO)[C@H](O)[C@H](O)[C@H]2O)cc1OC`, for which the inhibition constant Ki in assay [1] was 936 nM.
`COc1ccc2cc(/C=C/C(=O)C[C@@H]3O[C@H](CO)[C@H](O)[C@H](O)[C@H]3O)ccc2c1`: the Ki in assay [2] was greater than 50000 nM; in assay [1], 485 nM.
Consider `COc1ccc(/C=C/C(=O)C[C@@H]2O[C@H](CO)[C@@H](O)[C@H](O)[C@H]2O)cc1OC`, for which the Ki in assay [1] was 840 nM.
